Reference: ChEMBL document CHEMBL1138852, “Arylpiperazinylalkylpyridazinones and analogues as potent and orally active antinociceptive agents: synthesis and studies on mechanism of action” (J Med Chem, 2006)
Values joined by “and” are separate entries in the source; they are usually repeats but may differ in a detail not shown here. Equal entries are not always repeated. One block for each molecule: values may come before it. Active and inactive are the calls of the source.

Tests used:
Mus musculus [1] = experiment: Antinociceptive activity in Swiss Albino mouse at 20 mg/kg, po by writhing test measured as number of writhes; type: functional
In short: (§1)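 Drugs dosed orally 30 min before test, in saline or 1% CMC suspension; yohimbine arm included. 0.6% acetic acid (10 mL/kg) injected i.p., and abdominal constrictions counted for 10 min from 5 min after injection. Values are means of at least two experiments, compared with CMC-treated mice.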

Mus musculus [2] = experiment: Antinociceptive activity in Swiss Albino mouse at 20 mg/kg, po by hot plate assay measured as licking latency; type: functional; set-up: unit: s
In short: (§2)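 Oral dosing in saline or 1% CMC. Mice placed on a surface held at 52.5 ± 0.1 °C; paw-licking latency (s) timed before treatment and at intervals up to 60 min afterwards. Mice with pretest latency below 12 or above 18 s were excluded. Cutoff 45 s.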

Mus musculus [3] = experiment: Antinociceptive activity in Swiss Albino mouse at 10 mg/kg, po by writhing test measured as number of writhes; type: functional; in short: as §1
Mus musculus [4] = experiment: Antinociceptive activity in Swiss Albino mouse at 20 mg/kg, po by writhing test measured as number of writhes in presence of yohimbine; type: functional; in short: as §1
[5] = biological target: Norepinephrine transporter (Rattus norvegicus, UniProt Q9WTR4); experiment: Inhibition of [3H]noradrenaline uptake in Sprague-Dawley rat brain synaptosomes; type: functional, subcellular
Sequence of Norepinephrine transporter (Q9WTR4 whole entry): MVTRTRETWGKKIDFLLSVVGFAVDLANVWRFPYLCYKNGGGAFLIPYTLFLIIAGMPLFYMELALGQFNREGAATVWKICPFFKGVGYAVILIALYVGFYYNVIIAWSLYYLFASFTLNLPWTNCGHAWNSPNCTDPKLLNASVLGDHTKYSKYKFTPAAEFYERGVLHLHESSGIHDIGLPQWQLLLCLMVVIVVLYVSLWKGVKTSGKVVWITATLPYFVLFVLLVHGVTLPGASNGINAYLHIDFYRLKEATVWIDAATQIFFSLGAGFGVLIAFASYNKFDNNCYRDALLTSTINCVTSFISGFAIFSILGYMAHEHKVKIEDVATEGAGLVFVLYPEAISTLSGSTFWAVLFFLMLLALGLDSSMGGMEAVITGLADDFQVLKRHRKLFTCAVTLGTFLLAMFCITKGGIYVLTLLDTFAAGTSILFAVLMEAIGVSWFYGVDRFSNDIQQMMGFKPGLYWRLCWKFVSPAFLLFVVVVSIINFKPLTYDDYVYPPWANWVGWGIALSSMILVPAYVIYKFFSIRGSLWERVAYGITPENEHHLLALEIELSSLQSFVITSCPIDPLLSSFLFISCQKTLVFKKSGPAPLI
In short: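 Rat frontal cortex synaptosomes prepared on a sucrose gradient and resuspended in Krebs-type buffer, pH 7.4, with 0.01 mM pargyline. Preincubated 5 min at 37 °C with or without drug, then [3H]-NE added for 6 min. Samples filtered and counted. Active uptake taken as accumulation at 37 °C minus accumulation at 0 °C.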

[6] = biological target: T1, Alpha-2A adrenergic receptor (Rattus norvegicus, UniProt P22909); experiment: Binding affinity to adrenergic alpha-2A receptor in Sprague-Dawley rat cortical membranes
T1 sequence (P22909 whole entry): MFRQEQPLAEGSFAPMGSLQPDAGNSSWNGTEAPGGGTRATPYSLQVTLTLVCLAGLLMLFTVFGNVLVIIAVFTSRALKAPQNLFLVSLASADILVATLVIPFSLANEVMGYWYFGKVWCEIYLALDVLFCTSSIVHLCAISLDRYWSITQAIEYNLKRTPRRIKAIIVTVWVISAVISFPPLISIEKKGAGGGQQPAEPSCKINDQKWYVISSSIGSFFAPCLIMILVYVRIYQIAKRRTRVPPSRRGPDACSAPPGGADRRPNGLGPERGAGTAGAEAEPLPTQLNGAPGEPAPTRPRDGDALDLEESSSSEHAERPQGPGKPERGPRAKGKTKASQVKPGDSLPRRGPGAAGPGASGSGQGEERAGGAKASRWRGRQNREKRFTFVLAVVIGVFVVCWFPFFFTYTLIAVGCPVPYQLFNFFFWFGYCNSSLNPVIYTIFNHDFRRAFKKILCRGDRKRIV

Cerebral cortex = experiment: Increase in noradrenaline release in Sprague-Dawley rat cortical membranes; type: functional
Mus musculus [7] = organism: Mus musculus; experiment: Impairment in mouse rotarod test; type: functional, organism-based
Mus musculus [8] = experiment: Antinociceptive activity in Swiss Albino mouse at 1 mg/kg, sc by abdominal constriction assay; type: functional, Abdomen; details: route subcutaneous
In short: (§3)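 Acetic acid writhing in mice: 0.6% acetic acid at 10 mL/kg i.p., with stretching movements counted over 10 min starting 5 min after injection. Compound A 1 mg/kg s.c. or antagonists i.p. Drugs in 0.9% saline or dispersed in 1% carboxymethylcellulose. Groups of 10-15 mice, compared against saline/CMC controls.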

Mus musculus [9] = experiment: Antinociceptive activity in Swiss Albino mouse at 30 mg/kg, po by writhing test measured as number of writhes; type: functional; in short: as §1
Mus musculus [10] = experiment: Antinociceptive activity in Swiss Albino mouse at 30 mg/kg, po by hot plate assay measured as licking latency; type: functional; in short: as §2
Mus musculus [11] = experiment: Antinociceptive activity in Swiss Albino mouse at 1 mg/kg, ip by abdominal constriction assay; type: functional, Abdomen; details: route intraperitoneal; in short: as §3
Mus musculus [12] = experiment: Antagonist effect on compound A-induced antinociception in Swiss Albino mouse at 1 mg/kg, ip; type: functional; details: route intraperitoneal
In short: (§4)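 Mice given antagonist i.p. (yohimbine 3 mg/kg, BRL-44408 1 mg/kg, ARC-239 10 mg/kg) plus compound A 1 mg/kg s.c., or antagonist plus vehicle. Abdominal constriction test: 0.6% acetic acid (10 mL/kg) i.p., stretching movements counted for 10 min beginning 5 min after injection. Groups of 10-15 mice, compared with saline/CMC controls.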

Mus musculus [13] = experiment: Antagonist effect on compound A-induced antinociception in Swiss Albino mouse at 3 mg/kg, ip; type: functional; details: route intraperitoneal; in short: as §4
Mus musculus [14] = experiment: Antinociceptive activity in Swiss Albino mouse at 3 mg/kg, po by writhing test measured as number of writhes in presence of yohimbine; type: functional
Mus musculus [15] = experiment: Antinociceptive activity in Swiss Albino mouse at 3 mg/kg, ip by abdominal constriction assay; type: functional, Abdomen; details: route intraperitoneal; in short: as §3
Mus musculus [16] = experiment: Antinociceptive activity in Swiss Albino mouse at 3 mg/kg, po by hot plate assay measured as licking latency; type: functional; in short: as §2
Mus musculus [17] = experiment: Antagonist effect on compound A-induced antinociception in Swiss Albino mouse at 10 mg/kg, ip; type: functional; details: route intraperitoneal; in short: as §4
Mus musculus [18] = experiment: Antinociceptive activity in Swiss Albino mouse at 5 mg/kg, po by writhing test measured as number of writhes; type: functional; in short: as §1

SMILES: CCOC(=O)CCn1nc(-c2ccccc2)c2onc(C)c2c1=O
Activity (Mus musculus [1]): 32.7 | Activity (Mus musculus [2]): 17.4

SMILES: N#Cc1cccc(N2CCN(CCCn3ncc4ccccc4c3=O)CC2)c1
Activity (Mus musculus [3]): 17.2

SMILES: Cc1noc2c(-c3ccccc3[N+](=O)[O-])nn(CCCN3CCN(c4cccc(Cl)c4)CC3)c(=O)c12
Activity (Mus musculus [1]): 31.7

SMILES: CC(CN1CCN(c2cccc(Cl)c2)CC1)Cn1ncc2ccccc2c1=O (centres undefined)
Activity (Mus musculus [1]): 36.7

SMILES: O=C1c2ccccc2C(=O)N1CCN1CCN(c2ccc(F)cc2)CC1
Activity (Mus musculus [1]): 22.6 | Activity (Mus musculus [4]): 37.9

SMILES: Cc1noc2c(-c3ccccc3)nn(CCC(=O)N3CCN(c4ccc(Cl)cc4)CC3)c(=O)c12
Activity (Mus musculus [1]): 23.5 | Activity (Mus musculus [4]): 45.4 | Activity (Mus musculus [2]): 17.2

SMILES: Cc1noc2cnn(CCCN3CCN(c4cccc(Cl)c4)CC3)c(=O)c12
Activity (Mus musculus [1]): 11.9 | Activity (Mus musculus [4]): 27.4 | Activity (Mus musculus [2]): 27.7

IC50 [5]: 130 nM | Ki [6]: > 1000 nM
SMILES: Cc1noc2c(-c3ccccc3)nn(CCCN3CCN(c4cccc(Cl)c4)CC3)c(=O)c12
Activity (Cerebral cortex): Dose-dependent effect | Activity (Mus musculus [7]): inactive | Activity (Mus musculus [8]): 11.6

SMILES: Cc1noc2c(-c3ccccc3)nnc(SCCCN3CCN(c4ccc(F)cc4)CC3)c12
Activity (Mus musculus [1]): 28.6

SMILES: Cc1nn(CCCN2CCN(c3cccc(Cl)c3)CC2)c(=O)c2nn(-c3ccccc3)c(C)c12
Activity (Mus musculus [1]): 10.3

SMILES: Cc1noc2c(-c3ccccc3)nn(CCCN3CCN(c4ccccn4)CC3)c(=O)c12
Activity (Mus musculus [9]): 30.2 | Activity (Mus musculus [10]): 15.1

SMILES: Cc1onc2c(=O)n(CCCN3CCN(c4cccc(Cl)c4)CC3)nc(-c3cccs3)c12
Activity (Mus musculus [1]): 16.2

SMILES: O=c1c2ccccc2cnn1CCCCN1CCN(c2cccc(Cl)c2)CC1
Activity (Mus musculus [1]): 28.5

SMILES: Cc1noc2c(-c3ccccc3)nn(CCCN3CCN(c4ccc(Cl)cc4)CC3)c(=O)c12
Activity (Mus musculus [1]): 27.1

SMILES: O=C1c2ccccc2C(=O)N1CCCN1CCN(c2ccc(F)cc2)CC1
Activity (Mus musculus [1]): 19.4 | Activity (Mus musculus [2]): 36.5

SMILES: Cc1cc(C)c2c(-c3ccccc3)nn(CCCN3CCN(c4cccc(Cl)c4)CC3)c(=O)c2n1
Activity (Mus musculus [1]): 18

SMILES: O=C1c2ccccc2C(=O)N1CCCN1CCN(c2cccc(Cl)c2)CC1
Activity (Mus musculus [1]): 34.9 | Activity (Mus musculus [2]): 16.2

SMILES: Cc1noc2c(-c3ccccc3N)nn(CCCN3CCN(c4cccc(Cl)c4)CC3)c(=O)c12
Activity (Mus musculus [1]): 28 | Activity (Mus musculus [2]): 16.5

SMILES: Cc1noc2c(-c3ccccc3)nn(CCN3CCN(c4cccc(Cl)c4)CC3)c(=O)c12
Activity (Mus musculus [1]): 23.6 | Activity (Mus musculus [4]): 37.2 | Activity (Mus musculus [2]): 15.4

SMILES: CC1c2ccccc2CN1CC1=NCCN1 (centres undefined)
Activity (Mus musculus [11]): 32.9 | Activity (Mus musculus [12]): 33.4

SMILES: O=c1c2ccccc2cnn1CCCN1CCN(c2cccc(Cl)c2)CC1
Activity (Mus musculus [1]): 8.2 | Activity (Mus musculus [4]): 31.8 | Activity (Mus musculus [2]; 20 mg/kg): 28 and 83%

SMILES: O=c1c2ccccc2cnn1CCCN1CCN(c2ccc(Cl)cc2)CC1
Activity (Mus musculus [1]): 23.9

SMILES: Cc1noc2c(-c3ccc([N+](=O)[O-])cc3)nn(CCCN3CCN(c4cccc(Cl)c4)CC3)c(=O)c12
Activity (Mus musculus [1]): 26.8

SMILES: Cc1noc2c(-c3ccccc3)nn(CCCN3CCN(c4ccc(F)cc4)CC3)c(=O)c12
Activity (Mus musculus [9]): 39.2 | Activity (Mus musculus [10]): 17.6

SMILES: COC(=O)[C@@H]1[C@H]2C[C@H]3c4[nH]c5ccccc5c4CCN3C[C@@H]2CC[C@@H]1O [YOHIMBINE]
Activity (Mus musculus [13]): 27.8 | Activity (Mus musculus [14]): 35.9 | Activity (Mus musculus [15]): 28.5 | Activity (Mus musculus [16]): 15.8

SMILES: Cc1noc2c(-c3ccccc3)nn(CC(C)CN3CCN(c4cccc(Cl)c4)CC3)c(=O)c12 (centres undefined)
Activity (Mus musculus [1]): 35.5

SMILES: COc1ccccc1N1CCN(CCN2C(=O)c3ccccc3C(C)(C)C2=O)CC1
Activity (Mus musculus [17]): 9.6

SMILES: Cc1noc2cnn(CCCCN3CCN(c4cccc(Cl)c4)CC3)c(=O)c12
Activity (Mus musculus [18]): 27.2

SMILES: Cc1noc2c(-c3ccccc3)nn(CCCCN3CCN(c4cccc(Cl)c4)CC3)c(=O)c12
Activity (Mus musculus [1]): 30.6

SMILES: Cc1noc2c(-c3ccccc3)nn(CCC(=O)N3CCN(c4cccc(Cl)c4)CC3)c(=O)c12
Activity (Mus musculus [1]): 22.1 | Activity (Mus musculus [4]): 41.3
